Assay outcomes from PubChem.
HNF4A DNA FP – change in binding of human HNF4A to DNA, primary screen, biochemical, fluorescence polarization, FITC-DNA | 0.3% of 360,000 active | activity change, % at 10 µM | 1 h; in the data active means activity change above about 30%, passing the limit was not always enough
Target sequence (P41235 whole entry, looked up): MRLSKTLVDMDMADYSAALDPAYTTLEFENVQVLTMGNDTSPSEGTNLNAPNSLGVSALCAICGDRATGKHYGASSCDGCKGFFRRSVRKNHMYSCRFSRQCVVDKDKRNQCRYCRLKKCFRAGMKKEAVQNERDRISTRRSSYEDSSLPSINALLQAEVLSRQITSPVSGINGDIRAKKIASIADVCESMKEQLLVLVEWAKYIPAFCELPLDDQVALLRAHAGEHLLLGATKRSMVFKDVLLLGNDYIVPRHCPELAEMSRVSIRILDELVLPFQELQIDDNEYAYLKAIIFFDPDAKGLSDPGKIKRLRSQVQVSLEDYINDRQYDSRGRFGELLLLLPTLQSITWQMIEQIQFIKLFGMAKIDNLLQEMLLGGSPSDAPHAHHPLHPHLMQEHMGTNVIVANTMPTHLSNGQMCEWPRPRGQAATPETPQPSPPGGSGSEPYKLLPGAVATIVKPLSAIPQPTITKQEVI
Rpn11 block – Rpn11 (PSMD14) deubiquitinase inhibitors, primary screen, biochemical, fluorescence polarization, uHTS; 26S proteasome non-ATPase regulatory subunit 14 (Homo sapiens), O00487; human 26S proteasome, Ub4-pepOG fluorescence polarization; 20S core pre-blocked with epoxomicin; inhibition, % at 20 µM; 0.59% of 360,000 active;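 active means inhibition at 20 µM, scaled to each plate's controls, above about 33%, limit read from the data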
SENP1 FRET inh – human SENP1 catalytic domain inhibitors, primary screen, biochemical, FRET, uHTS; inhibition, % at 10 µM; Sentrin-specific protease 1 (Homo sapiens), Q9P0U3; 0.21% of 360,000 active; recombinant SENP1 catalytic domain, CyPet-SUMO1-YPet FRET cleavage;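 active means inhibition at least 30% at 10 µM, raw YFP signal under a set limit, fluorescence ratio 0.5 to 1.5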;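 further: 0% = enzyme with DMSO and 100% = no enzyme wells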
Target sequence (Q9P0U3 419-644 limits assumed): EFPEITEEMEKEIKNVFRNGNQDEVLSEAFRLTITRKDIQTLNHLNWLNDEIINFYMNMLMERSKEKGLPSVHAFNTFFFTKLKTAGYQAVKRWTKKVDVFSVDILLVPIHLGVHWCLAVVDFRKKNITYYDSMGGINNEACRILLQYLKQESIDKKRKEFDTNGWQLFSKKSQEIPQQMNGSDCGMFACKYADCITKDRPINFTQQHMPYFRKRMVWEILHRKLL
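material = recombinant human SENP1 catalytic domain, His6-tagged | quantity = 20 pM enzyme | reagent = 25 nM SUMO1 FRET substrate | compound dosing = 10 µM single point, 0.5% DMSO | timing = 50 min enzyme reaction, room temperature, light-protected | detection = FRET, CFP and YFP emission | control set = no-enzyme low, enzyme-DMSO high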
CSN deneddyl inh – inhibitors of CSN-mediated cullin deneddylation, primary screen, biochemical, fluorescence polarization, uHTS | COP9 signalosome complex subunit 5 (Homo sapiens), Q92905 | Purified CSN, SCF-Nedd8-OG deneddylation | inhibition, % at 12.5 µM | 0.38% of 360,000 active;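 active means pattern-corrected inhibition above about 35%, with an unprinted fluorescence ratio check between 0.5 and 1.5, limit read from the data, passing the limit was not always enough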;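 further: 0% = enzyme with substrate and 100% = substrate without enzyme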
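Assay system: HEK293T-derived human Csn5 enzyme; quantity: 0.24 nM enzyme; medium: Tris/NaCl/DTT buffer, pH 7.5; also added: substrate SCFSkp2-Nedd8OG, 10 nM; doses: 12.5 µM compound; schedule: 90 min reaction at room temperature; signal: FP; read-out: % inhibition of substrate cleavage by Csn5; benchmarks: substrate-only high control, full reaction low control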
TPT1 inh – Candida albicans TPT1 enzyme inhibitors, primary screen, biochemical, fluorescence polarization; 0.81% of 300,000 active; tRNA 2'-phosphotransferase TPT1 (Candida albicans SC5314); recombinant caTPT1, FP RNA substrate dephosphorylation; inhibition, % at 5 µM;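 active means inhibition above the mean of all tested compounds plus 3 SD, set per screening campaign, cut at about 24% in these data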;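 further: plate controls were DMSO alone for no effect and ferristatin control at 100 nM for full effect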
Rpn11 confirm – Rpn11 (PSMD14) deubiquitinase inhibitors, confirmation, biochemical, fluorescence polarization, single concentration. purified human 26S proteasome, Ub4-pepOG fluorescence polarization; proteasome pretreated with epoxomicin. shares compounds with Rpn11 block. AID 602318, 2012. inhibition, % at 20 µM. 29% of 1,900 active
MMP-2 inh – MMP-2 enzyme inhibition, confirmation, counter-screen for RPN11 inhibitor project, biochemical, fluorescence, single concentration | recombinant MMP-2, FRET peptide cleavage fluorescence | 4% of 1,900 active | AID 602330, 2012 | inhibition, % at 20 µM | shares compounds with Rpn11 block;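 further: human MMP-2 activated beforehand with APMA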
Thrombin FP – bovine thrombin protease inhibition, confirmation, counter-screen for Rpn11 inhibitor project, biochemical, fluorescence polarization, single concentration. shares compounds with Rpn11 block. bovine thrombin cleavage of Ub4-pepOG. inhibition, % at 20 µM. 13% of 1,900 active;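 active means mean inhibition at least 40% at 20 µM, or signal 3 deviations below plate average, so some actives read negative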;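 further: plate controls were thrombin with DMSO for no effect and buffer wells lacking thrombin for full effect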
SENP1 conf – human SENP1 catalytic domain inhibitors, confirmation, biochemical, FRET endpoint, single concentration. shares compounds with SENP1 FRET inh. 34% of 520 active. recombinant SENP1, CyPet-SUMO1-YPet FRET cleavage. inhibition, % at 10 µM; in the data active means inhibition mostly above about 35%, no sharp cut-off; inactive means mostly below about 32%;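 further: 0% = enzyme with DMSO and 100% = no enzyme control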
SENP1 kin conf – human SENP1 catalytic domain inhibitors, confirmation, biochemical, kinetic FRET, single concentration; shares compounds with SENP1 FRET inh; recombinant SENP1, CyPet-SUMO1-YPet FRET kinetic cleavage; inhibition, % at 10 µM; 26% of 520 active; AID 651690, 2012; in the data active means inhibition mostly above about 32%, no sharp cut-off; inactive means mostly below about 29%;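 further: 0% = DMSO with enzyme and 100% = no enzyme substrate only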
HNF4a DNA conf – change in HNF4A binding to DNA, retest, confirmation, biochemical, fluorescence polarization, FITC-DNA | shares compounds with HNF4A DNA FP | activity change, % at 12.5 µM | AID 1224897, 2016 | 99% of 210 active | 1 h; call rule not given here
An asterisk follows results filed as active; i = inactive; . = no result shown; + = active, no number. Most compounds without a hit are left out; they make up all but 1.6% or so of the library. Unless noted, no stated cut-off is given here; in the data, active means inhibition above about 40%; inactive means the rest.

SMILES	HNF4A DNA FP	Rpn11 block	SENP1 FRET inh	CSN deneddyl inh	TPT1 inh	SENP1 conf	SENP1 kin conf	others
CCN(CC)c1nc(C(N)=O)cc(-c2ccccc2)n1	0	-12	-33	0	-1	.	.
Cc1ccc2c(c1)N(C(=O)CCC(=O)N1CCC(C(N)=O)CC1)CC(C)O2 (centres undefined)	2	-11	-1	-3	-3	.	.
O=CN1Cc2[nH]c3ccccc3c2N(c2ccc(Cl)cc2)C1=O	-2	-7	31*	3	-5	-9	29
O=C(N/N=C/c1cc2ccccc2nc1Cl)/C(=C/c1cccs1)NC(=O)c1ccccc1	47*	52*	-3	19	10	.	.	Rpn11 confirm=19;MMP-2 inh=-175;Thrombin FP=15;HNF4a DNA conf=50*
Cc1ccc(CNC(=O)c2ccc(N3CCC4(CC3)CC(c3cccc(Br)c3)=NO4)c(NC(=O)c3cccc(C)c3)c2)cc1	14	42*	1	11	7	.	.	Rpn11 confirm=7;MMP-2 inh=-1;Thrombin FP=9
Cc1ccc(C(=O)NCCCNc2ccc(C(F)(F)F)cc2[N+](=O)[O-])cc1	12	41*	4	3	8	.	.	Rpn11 confirm=16;MMP-2 inh=10;Thrombin FP=5
CS(=O)(=O)c1ccc(Cl)c(NC(=O)CSc2n[nH]c(-c3cccs3)n2)c1	-3	0	-1	-6	.	.	.
O=C(C1=C(Nc2ccccc2)c2ccccc2S(=O)(=O)N1)c1ccccc1	3	.	49*	3	8	22	24
CCN1CCc2c(sc(NC(=O)c3ccc(S(=O)(=O)N4CCCC4)cc3)c2C(=O)NC)C1	6	5	-66	0	17	.	.
O=C(CSc1nc2ccccc2o1)Nc1nc2c(s1)CCCC2	55*	96*	-4	17	.	.	.	Rpn11 confirm=49*;MMP-2 inh=-21;Thrombin FP=33;HNF4a DNA conf=48*
Cn1ncc(N=Cc2ccccc2O)c1C(=O)Nc1ccccc1	0	4	37*	0	-1	18	28
COc1cc(/C=C/C(=O)O)cc(OC)c1O	-2	0	-4	-4	-3	.	.
CC[C@]12c3[nH]c4ccc(OC)cc4c3CCN1C(=O)C(CC(=O)NCCCn1ccnc1)C[C@@H]2C(=O)N1CCN(C(=O)c2ccco2)CC1 (some centres undefined)	0	1	1	-1	.	.	.
O=C(CSc1nc2ccccc2c(=O)n1-c1ccc(OC(F)F)cc1)NC1CC1	0	2	-2	1	.	.	.
Cc1ccc(NC(=O)C2CCCN2C(=O)c2cccs2)c(C)c1 (centres undefined)	-1	1	1	-2	1	.	.
COc1cc(/C=N/NC(=O)c2cccnc2)ccc1OCC(=O)Nc1ccccc1Cl	48*	142*	0	146*	-3	.	.	Rpn11 confirm=+;MMP-2 inh=i;Thrombin FP=-9;HNF4a DNA conf=124*
Oc1cc2c(cc1O)[C@H]1c3ccc(O)c(O)c3OC[C@@]1(O)C2	-5	-19	-7	11	.	.	.
CCN(CC)c1ccc(/C=C(\C#N)C(N)=O)cc1	34*	57*	-38	14	.	.	.	Rpn11 confirm=29;MMP-2 inh=-78;Thrombin FP=25;HNF4a DNA conf=46*
CC(=O)Nc1ccc(S(=O)(=O)N2CCN(c3cnn(C)c(=O)c3Cl)CC2)cc1	-2	-1	-1	-9	9	.	.
CC1CCc2c(sc3ncnc(SCC(=O)N(C)C4CCS(=O)(=O)C4)c23)C1 (centres undefined)	1	5	32*	2	.	1	19
Cc1nnc(-c2cccc(Br)c2)c2cn(-c3ccccc3)nc12	144	.	17	-76	-2	.	.
C#CCOCCOCCOCCNc1nc(N2CCN(C(=O)CCCCCCCCCCNC(=O)Cn3cc(C[C@@H](C)O)nn3)CC2)nc(N2CCN(C(=O)CCCCCCCCCCNC(=O)Cn3cc(C[C@@H](C)O)nn3)CC2)n1	1	-6	2	6	-3	.	.
CC(=O)Nc1cccc(-c2cc(NC=O)c3ncc(-c4ccc(C(C)=O)cc4)n3c2)c1	9	7	-8	7	.	.	.
Cc1nc2ccc(NS(=O)(=O)c3ccccc3F)cc2s1	13	17	55*	8	.	30	38*
CCOc1cc(C(c2c(C)[nH][nH]c2=O)c2c(C)[nH][nH]c2=O)ccc1OS(=O)(=O)c1ccc(C)cc1	12	103*	-2	2	-3	.	.	Rpn11 confirm=20;MMP-2 inh=16;Thrombin FP=-13
SMILES	HNF4A DNA FP	Rpn11 block	SENP1 FRET inh	CSN deneddyl inh	TPT1 inh	SENP1 conf	SENP1 kin conf	others
CCn1cc(S(=O)(=O)NCCc2ccc(OC)c(OC)c2)cn1	2	6	-1	2	-2	.	.
CCOC(=O)C1(C)CCCCN1C(=O)c1ccc(F)c(C)c1 (centres undefined)	-3	-3	1	8	.	.	.
O=[N+]([O-])c1ccc(C=NNc2ccccc2)cc1	47*	55*	72*	21	.	59*	43*	Rpn11 confirm=36;MMP-2 inh=-21;Thrombin FP=25;HNF4a DNA conf=47*
CCOP(=O)(c1ccccc1)c1nc(-c2ccc(F)cc2)oc1N1CCCCC1 (centres undefined)	-1	126*	1	4	1	.	.	Rpn11 confirm=-6;MMP-2 inh=-20;Thrombin FP=-16
CC1CCN(c2ccc3c(c2)S(=O)(=O)c2cccc(C(=O)NC4CCCCC4)c2C3=O)CC1	40*	88*	-32	17	.	.	.	Rpn11 confirm=44*;MMP-2 inh=-28;Thrombin FP=31;HNF4a DNA conf=40*
O=C(Nc1ccc2oc(-c3ccncc3)nc2c1)c1ccc2c(c1)OCO2	66*	169*	-8	111*	1	.	.	Rpn11 confirm=6;MMP-2 inh=i;Thrombin FP=0;HNF4a DNA conf=169*
Cc1cc(=O)oc2cc(OCC(=O)c3ccc4c(c3)NC(=O)CO4)ccc12	161*	45*	2	76*	-2	.	.	Rpn11 confirm=3;MMP-2 inh=-24;Thrombin FP=-6;HNF4a DNA conf=46*
O=C(Nc1ccc2oc(-c3ccncc3)nc2c1)c1ccco1	1	6	-15	8	3	.	.
Cc1nc2ccc(NS(=O)(=O)c3ccc(Br)cc3)cc2s1	12	17	41*	10	.	23	22
